Assay results as given in PubChem BioAssay AID588686 (Southern Research Specialized Biocontainment Screening …, 2011).
Calls of active or inactive are those of the source.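 How the source made its calls: active means inhibition of 30% or more at any tested concentration; inactive means the rest.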

Molecular target: M1-family alanyl aminopeptidase PfA-M1 [Plasmodium falciparum 3D7]
Test: PfM1AAP aminopeptidase inhibitors, dose response, biochemical, QFRET, H-Leu-NHMec substrate (AID 588686)
Details: recombinant PfM1AAP, H-Leu-NHMec fluorogenic cleavage
Summary of the method: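 times = enzyme reaction with compounds for 90 min, room temperature | assay system = recombinant PfM1AAP enzyme | amount = PfM1AAP enzyme at 5 µg/mL final | measure = percent inhibition per dose, IC50 from locked four-parameter fit | repeats = each concentration tested in triplicate | measured by = fluorescence at 370/460 nm | reagent = fluorogenic substrate H-Leu-NHMec at 0.1 mM final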

| IC50 [µM] | SMILES |
| --- | --- |
| 23.8 | CN(C)c1ccc(CNC(=O)C2CCN(S(=O)(=O)c3ccc(Br)s3)CC2)cc1 |
| 49.9 | CC(C)(C)c1ccc(-c2ccc(S(=O)(=O)N3CCC(C(=O)NCc4ccc5c(c4)OCO5)CC3)s2)cc1 |
| 11.4 | O=C(NCc1ccc2c(c1)OCO2)C1CCN(S(=O)(=O)c2ccc(-c3cncc4ccccc34)s2)CC1 |

Same assay, conditions: recombinant PfM1AAP, H-Leu-NHMec fluorogenic cleavage; at 100 µM (top of the series)

| inhibition | SMILES |
| --- | --- |
| inactive | CC[C@H](C)[C@H](NC(=O)c1ccc([N+](=O)[O-])cc1)C(=O)NCc1ccccc1 |
| inactive | CC[C@H](C)[C@H](NS(=O)(=O)c1ccc(Br)s1)C(=O)O |
| inactive | CC[C@H](C)[C@H](NS(=O)(=O)c1cccs1)C(=O)NCc1ccc(F)cc1 |
| inactive | CC(=O)Nc1cccc(-c2ccc(S(=O)(=O)N3CCC(C(=O)NCc4ccc5c(c4)OCO5)CC3)s2)c1 |
| inactive | CC[C@H](C)[C@H](NS(=O)(=O)c1ccc(Br)s1)C(=O)NCc1ccc(C(F)(F)F)cc1 |
| inactive | CC[C@H](C)[C@H](NS(=O)(=O)c1ccc(Br)s1)C(=O)NCc1ccc(F)cc1 |

The next lines start with the molecule.

| SMILES | inhibition |
| --- | --- |
| O=C(NCc1ccc2c(c1)OCO2)C1CCN(S(=O)(=O)c2ccc(-c3cccc(F)c3)s2)CC1 | inactive |
| COc1ccc(-c2ccc(S(=O)(=O)N3CCC(C(=O)NCc4ccc5c(c4)OCO5)CC3)s2)cc1 | inactive |
| CC[C@H](C)[C@H](NC(=O)c1ccc([N+](=O)[O-])cc1)C(=O)NCc1ccc(C(F)(F)F)cc1 | inactive |
| COc1cccc(-c2ccc(S(=O)(=O)N3CCC(C(=O)NCc4ccc5c(c4)OCO5)CC3)s2)c1 | inactive |
| CC[C@H](C)[C@H](NC(=O)c1ccc([N+](=O)[O-])cc1)C(=O)NCc1ccc(F)cc1 | inactive |
| CC[C@H](C)[C@H](NC(=O)c1ccc(C(C)(C)C)cc1)C(=O)NCc1ccc(C(F)(F)F)cc1 | inactive |
| O=C(NCc1ccc2c(c1)OCO2)C1CCN(S(=O)(=O)c2ccc(-c3ccccc3)s2)CC1 | inactive |
